# Results as given in paper PMC7881365 (Xenobiotica; the fate of foreign compounds in biological …, 2020).
# Key:
# CYP1B1.1 = biological target: T1, CYP1B1.1 (Homo sapiens, UniProt Q16678); type: in vitro ADME; settings: peak intensities
# T1 sequence (Q16678 1-543): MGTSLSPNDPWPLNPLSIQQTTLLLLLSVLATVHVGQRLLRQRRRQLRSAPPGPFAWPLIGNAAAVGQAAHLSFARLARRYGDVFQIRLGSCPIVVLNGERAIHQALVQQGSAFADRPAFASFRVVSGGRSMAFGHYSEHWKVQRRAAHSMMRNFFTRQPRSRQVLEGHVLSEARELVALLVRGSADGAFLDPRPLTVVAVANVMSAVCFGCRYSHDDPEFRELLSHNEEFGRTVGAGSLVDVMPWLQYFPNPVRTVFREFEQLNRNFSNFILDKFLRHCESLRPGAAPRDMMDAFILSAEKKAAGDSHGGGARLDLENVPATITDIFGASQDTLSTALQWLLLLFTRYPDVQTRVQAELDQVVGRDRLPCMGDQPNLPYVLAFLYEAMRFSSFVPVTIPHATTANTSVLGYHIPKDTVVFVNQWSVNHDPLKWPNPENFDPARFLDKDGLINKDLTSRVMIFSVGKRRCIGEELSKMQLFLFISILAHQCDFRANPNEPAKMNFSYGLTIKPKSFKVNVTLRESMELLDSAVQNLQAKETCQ
# CYP1B1.3 = biological target: T2, CYP1B1.3 (Homo sapiens, UniProt Q16678); type: in vitro ADME; settings: peak intensities
# T2 sequence (Q16678 1-543): T1 sequence (Q16678 1-543)
# CYP1A1 = biological target: T3, CYP1A1 (Homo sapiens, UniProt P04798); type: in vitro ADME; settings: peak intensities
# T3 sequence (P04798 1-512): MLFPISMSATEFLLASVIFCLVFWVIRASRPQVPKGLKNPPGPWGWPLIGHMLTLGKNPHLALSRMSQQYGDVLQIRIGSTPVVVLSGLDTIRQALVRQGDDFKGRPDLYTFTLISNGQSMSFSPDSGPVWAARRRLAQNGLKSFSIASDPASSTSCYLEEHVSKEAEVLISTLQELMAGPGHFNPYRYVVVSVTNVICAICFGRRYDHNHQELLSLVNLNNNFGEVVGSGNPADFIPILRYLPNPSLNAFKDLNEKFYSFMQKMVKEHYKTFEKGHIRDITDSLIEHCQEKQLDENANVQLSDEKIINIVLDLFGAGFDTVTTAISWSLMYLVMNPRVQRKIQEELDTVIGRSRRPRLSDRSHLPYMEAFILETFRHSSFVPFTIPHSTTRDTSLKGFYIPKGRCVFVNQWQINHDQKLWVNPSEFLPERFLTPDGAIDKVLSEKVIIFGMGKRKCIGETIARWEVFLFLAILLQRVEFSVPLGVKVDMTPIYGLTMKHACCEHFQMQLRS
# Summary of the method: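 Reconstituted system: purified E. coli-expressed CYP1A1 (50 pmol), NADPH-P450 reductase (100 pmol), DLPC (50 µg), no b5. Incubated with 60 µM methoxyflavone test compound at 37 °C for 20 min after 1 min preincubation, started with NADPH-generating system (0.5 mM NADP+, 5 mM glucose 6-phosphate, 0.5 unit/mL dehydrogenase). Quenched with ice-cold CH3CN and centrifuged. LC-MS/MS positive ESI; product as peak intensity, two or three determinations.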
# CYP2B6 = biological target: T4, CYP2B6 (Homo sapiens, UniProt P20813); type: in vitro ADME; settings: peak intensities
# T4 sequence (P20813 1-491): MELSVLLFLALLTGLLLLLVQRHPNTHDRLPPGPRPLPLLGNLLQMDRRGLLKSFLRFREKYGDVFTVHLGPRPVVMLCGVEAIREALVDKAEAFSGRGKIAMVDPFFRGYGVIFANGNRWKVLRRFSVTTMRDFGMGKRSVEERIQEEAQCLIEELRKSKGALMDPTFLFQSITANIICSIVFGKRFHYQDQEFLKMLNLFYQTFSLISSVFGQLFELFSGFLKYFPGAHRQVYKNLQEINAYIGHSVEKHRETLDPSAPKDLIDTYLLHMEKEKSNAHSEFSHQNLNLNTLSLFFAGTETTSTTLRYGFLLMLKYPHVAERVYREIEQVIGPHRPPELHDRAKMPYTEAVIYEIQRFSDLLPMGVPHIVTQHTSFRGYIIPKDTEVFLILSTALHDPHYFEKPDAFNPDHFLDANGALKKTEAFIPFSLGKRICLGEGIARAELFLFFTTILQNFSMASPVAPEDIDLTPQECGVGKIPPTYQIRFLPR
# Summary of the method: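 E. coli membranes co-expressing CYP2B6 and NADPH-P450 reductase (50 pmol P450) incubated with 60 µM methoxyflavone test compound at 37 °C for 20 min. Reaction started after 1 min preincubation with NADPH-generating system (0.5 mM NADP+, 5 mM glucose 6-phosphate, 0.5 unit/mL glucose 6-phosphate dehydrogenase). Stopped with ice-cold CH3CN, then centrifuged. Supernatant analysed by LC-MS/MS (positive ESI); products reported as peak intensities, from two or three determinations.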
# CYP1A2 = biological target: T5, CYP1A2 (Homo sapiens, UniProt P05177); type: in vitro ADME; settings: peak intensities
# T5 sequence (P05177 1-516): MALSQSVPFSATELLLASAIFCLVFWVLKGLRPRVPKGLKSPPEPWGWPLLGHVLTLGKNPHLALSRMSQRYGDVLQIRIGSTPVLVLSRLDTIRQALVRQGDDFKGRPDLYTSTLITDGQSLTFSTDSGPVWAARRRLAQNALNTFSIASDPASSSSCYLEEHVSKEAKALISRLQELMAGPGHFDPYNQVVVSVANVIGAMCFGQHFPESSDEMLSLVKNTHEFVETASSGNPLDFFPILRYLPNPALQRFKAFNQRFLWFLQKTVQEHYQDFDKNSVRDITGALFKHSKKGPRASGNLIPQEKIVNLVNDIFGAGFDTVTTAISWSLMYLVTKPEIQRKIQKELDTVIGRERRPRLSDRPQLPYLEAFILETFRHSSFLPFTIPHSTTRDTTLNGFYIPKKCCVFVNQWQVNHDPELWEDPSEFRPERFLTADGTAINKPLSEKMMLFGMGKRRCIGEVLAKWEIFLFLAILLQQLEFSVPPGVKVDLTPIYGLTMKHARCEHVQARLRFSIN
# Hela and SH-SY5Y cells = settings: ref Fatokun et al. (2013; 2014); cited from earlier work
formation of 2′Me239a (possibly 2′OHF) (CYP1B1.1),formation of 2′Me255a (m/z 255 product) (CYP1B1.1),formation of 2′Me239a (possibly 2′OHF) (CYP1B1.3),formation of 2′Me255a (m/z 255 product) (CYP1B1.3),formation of 2′Me255a (m/z 255 product) (CYP1A1),formation of 2′Me239a (possibly 2′OHF) (CYP2B6),formation of 2′Me255a (m/z 255 product) (CYP2B6),formation of 2′Me255a (m/z 255 product) (CYP1A2),Structure (SMILES),prevention of decreases in cell viability caused by N-methyl-N′-nitro-N-nitrosoguanine (Hela and SH-SY5Y cells)
highly active,very low levels,highly active,very low levels,very low levels,highly active,very low levels,very low levels,"COc1ccccc1-c1cc(=O)c2ccccc2o1 [2′MeF, 2′-methoxyflavone]",–
–,–,–,–,–,–,–,–,"COc1ccc(-c2cc(=O)c3ccccc3o2)cc1OC [3′,4′-dimethoxyflavone, reference compound]",effectively prevent decreases in cell viability
–,–,–,–,–,–,–,–,"COc1ccc(-c2cc(=O)c3ccccc3o2)cc1 [4′MeF, 4′-methoxyflavone]",effectively prevent decreases in cell viability
